Data taken from ChEMBL document CHEMBL2311478, “Macrolactonolides: a novel class of anti-inflammatory compounds” (Bioorg Med Chem, 2013).
≈ marks a conversion by molar mass, not a printed value.

Columns and labels:
Streptococcus pyogenes = assay: Antibacterial activity against inducible-resistant to macrolide, licosamide and streptogramin Streptococcus pyogenes Finland 11 by broth microdilution method; format: functional
In short: (§1)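 MICs by CLSI broth microdilution with double dilutions, except that Streptococcus medium used 5% horse serum in place of lysed blood. Bacteria were pre-grown on Columbia agar with 5% sheep blood (streptococci) or Mueller–Hinton agar (staphylococci).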

Rattus norvegicus = assay: Antiinflammatory activity against ovalbumin-induced airway allergic Brown-Norway rat model assessed as decrease of eosinophil peroxidase activity in bronchoalveolar lavage fluid at 11 mg/kg administered intranasally as dry powder measured on day 29 after ovalbumin challenge; format: functional, Lung; parameters: scale not given: the % may be the effect or the level left
PBMC [1] = assay: Antiinflammatory activity in human PBMC assessed as inhibition of LPS-induced IL-6 production after 6 hrs; format: functional, cell-based
In short: (§2)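 Thawed cryopreserved human PBMCs were preincubated 1 h at 37 °C, 5% CO2, then exposed to test compound for 1 h before LPS, anti-CD3 or PHA stimulation. Supernatants were collected at 6, 24 or 48 h according to each cytokine's peak, and cytokines quantified by Luminex multiplex bead assay. 10-point titration starting at 20 µM, in duplicate, with constant DMSO. Parallel Alamar Blue cytotoxicity check under 48 h PHA.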

PBMC [2] = assay: Antiinflammatory activity in human PBMC assessed as inhibition of PHA-induced IL-4 production after 24 hrs; format: functional, cell-based; in short: as §2
PBMC [3] = assay: Antiinflammatory activity in human PBMC assessed as inhibition of LPS-induced IL-1beta production after 6 hrs; format: functional, cell-based; in short: as §2
Glucocorticoid receptor = biological target: T1, Glucocorticoid receptor (Homo sapiens, UniProt P04150); assay: Binding affinity to glucocorticoid receptor (unknown origin) by fluorescence polarization competitive binding assay
T1 sequence (P04150 whole entry): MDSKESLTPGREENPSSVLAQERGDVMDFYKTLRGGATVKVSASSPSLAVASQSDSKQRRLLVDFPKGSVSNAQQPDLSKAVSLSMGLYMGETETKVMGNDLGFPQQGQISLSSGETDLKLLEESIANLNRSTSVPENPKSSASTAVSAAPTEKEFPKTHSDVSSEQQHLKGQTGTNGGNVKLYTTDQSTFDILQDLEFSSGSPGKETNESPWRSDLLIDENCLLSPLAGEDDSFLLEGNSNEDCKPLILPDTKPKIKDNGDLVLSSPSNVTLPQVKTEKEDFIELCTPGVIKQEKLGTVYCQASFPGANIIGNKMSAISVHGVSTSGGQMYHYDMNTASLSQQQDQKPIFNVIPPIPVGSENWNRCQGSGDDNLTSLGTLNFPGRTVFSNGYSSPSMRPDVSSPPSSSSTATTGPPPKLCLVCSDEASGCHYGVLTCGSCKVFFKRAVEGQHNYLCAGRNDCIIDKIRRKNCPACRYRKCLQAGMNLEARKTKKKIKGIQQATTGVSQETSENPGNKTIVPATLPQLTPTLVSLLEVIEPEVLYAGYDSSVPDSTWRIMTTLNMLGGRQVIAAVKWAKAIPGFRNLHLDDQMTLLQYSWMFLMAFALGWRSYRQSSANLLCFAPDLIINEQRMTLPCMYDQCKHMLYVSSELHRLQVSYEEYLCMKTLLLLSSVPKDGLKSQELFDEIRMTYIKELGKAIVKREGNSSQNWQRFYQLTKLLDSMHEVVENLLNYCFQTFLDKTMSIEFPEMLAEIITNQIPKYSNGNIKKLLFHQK

Streptococcus pneumoniae [4] = assay: Antibacterial activity against inducible-resistant to macrolide, licosamide and streptogramin Streptococcus pneumoniae 134 GR-M by broth microdilution method; format: functional; in short: as §1
PBMC [5] = assay: cells; format: functional, cell-based; conditions: Homo sapiens, 48 h
PBMC [6] = assay: Antiinflammatory activity in human PBMC assessed as inhibition of LPS-induced MIP1alpha production after 6 hrs; format: functional, cell-based; in short: as §2
PBMC [7] = assay: Antiinflammatory activity in human PBMC assessed as inhibition of PHA-induced TNFalpha production after 6 hrs; format: functional, cell-based; in short: as §2
Staphylococcus aureus = assay: Antibacterial activity against Staphylococcus aureus ATCC 13709 by broth microdilution method; format: functional
In short: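 CLSI broth microdilution with double dilutions in 96-well plates. For streptococci, 5% horse serum replaced lysed blood in the medium. Inocula were grown on Columbia agar with 5% sheep blood for streptococci, Mueller–Hinton chocolate agar for H. influenzae, and Mueller–Hinton agar for staphylococci. Read-out is MIC in mg/L.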

Streptococcus pneumoniae [8] = assay: Antibacterial activity against constitutive-resistant to macrolide, licosamide and streptogramin Streptococcus pneumoniae 58 Spain by broth microdilution method; format: functional; in short: as §1

CC[C@H]1OC(=O)[C@H](C)[C@@H](O[C@H]2C[C@@](C)(OC)[C@@H](O)[C@H](C)O2)[C@H](C)[C@@H](O[C@@H]2O[C@H](C)C[C@H](N(C)C)[C@H]2O)[C@](C)(O)C[C@@H](C)CN(CCCNC(=O)[C@H]2[C@H](C)C[C@H]3[C@@H]4CCC5=CC(=O)C=C[C@]5(C)[C@@]4(F)[C@@H](O)C[C@@]32C)[C@H](C)[C@@H](O)[C@]1(C)O
MIC (Streptococcus pyogenes): 32 µg/mL (≈ 28.2 µM)
Activity (Rattus norvegicus): 12%
EC50 (PBMC [1]): > 20000 nM
EC50 (PBMC [2]): 210 nM
EC50 (PBMC [3]): > 20000 nM
EC50 (Glucocorticoid receptor): 4160 nM
MIC (Streptococcus pneumoniae [4]): > 64 µg/mL
EC50 (PBMC [5]): 110 nM
EC50 (PBMC [6]): 7900 nM
EC50 (PBMC [7]): 1330 nM
MIC (Staphylococcus aureus): 8 µg/mL (≈ 7.04 µM)
MIC (Streptococcus pneumoniae [8]): 64 µg/mL (≈ 56.3 µM)
